CHRM4 PAM = potentiates acetylcholine response at human M4 receptor. P08173. CHO-K1 hM4/Gqi5, Fluo-8 calcium fluorescence, ACh EC20; 0% = ACh EC20, 100% = maximal ACh. activation, % at 3 µM. actives 0.4% (n = 360,000). AID 624126;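 active = activation above its plate's cutoff, the mean activation of sample wells plus 3 SD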
Target sequence (P08173 whole entry, looked up): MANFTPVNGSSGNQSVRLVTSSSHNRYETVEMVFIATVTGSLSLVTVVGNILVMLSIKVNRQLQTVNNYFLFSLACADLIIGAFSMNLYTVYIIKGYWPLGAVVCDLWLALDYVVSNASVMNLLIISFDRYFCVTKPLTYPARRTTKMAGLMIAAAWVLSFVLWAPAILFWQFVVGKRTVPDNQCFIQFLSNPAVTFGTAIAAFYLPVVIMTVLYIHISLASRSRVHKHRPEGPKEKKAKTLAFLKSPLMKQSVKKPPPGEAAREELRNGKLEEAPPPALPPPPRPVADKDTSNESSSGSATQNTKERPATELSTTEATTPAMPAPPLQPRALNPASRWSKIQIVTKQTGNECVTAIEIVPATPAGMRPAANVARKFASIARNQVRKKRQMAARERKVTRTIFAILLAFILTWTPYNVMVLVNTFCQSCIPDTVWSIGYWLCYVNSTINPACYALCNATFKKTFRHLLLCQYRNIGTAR
M5 ag = agonists of human muscarinic M5 receptor (CHRM5); P08912; CHO-K1 hM5 cells, Fluo-8 calcium fluorescence; 0% DMSO wells, 100% maximal acetylcholine response; activation, % at 3 µM; actives 0.19% (n = 360,000);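 active = activation above the run's mean over test compounds plus 3 SD, cut at about 23% in these data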;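 note: signal is peak over basal fluorescence ratio across the kinetic read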
M4 antag = blocks acetylcholine activation of human M4 receptor; P08173; CHO-hM4 cells, ACh EC80, Fluo-8 calcium fluorescence; inhibition, % at 3 µM; actives 0.73% (n = 360,000); AID 624125;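 active = inhibition above its plate's cutoff, the mean inhibition of sample wells plus 3 SD, cut at about 27% in these data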;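 note: 0% = acetylcholine EC80 with DMSO and 100% = DMSO without agonist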
CHRM4 agonist = CHRM4 agonism in calcium assay; P08173; CHO-K1 hM4/Gqi5, Fluo-8 calcium fluorescence; vehicle 0%, full acetylcholine response 100%; actives 0.14% (n = 360,000); activation, % at 3 µM; AID 624127;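 active = activation above the run mean over all test wells plus 3 SD, cut at about 32% in these data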;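 note: peak over basal fluorescence ratio per well then scaled between controls; 0% = DMSO wells and 100% = acetylcholine at EC100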
CHRM5 PAM = potentiates acetylcholine response at human M5 receptor; P08912; actives 0.3% (n = 360,000); CHO-K1 hM5, Fluo-8 calcium, ACh EC20 PAM; 0% = ACh EC20, 100% = ACh EC100; activation, % at 3 µM;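 active = activation above the run cutoff, the mean activation of all test compounds plus 3 SD, cut at about 18% in these data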
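Replicates: One well per compound, no replicates | System: Human M5 receptor in CHO-K1 cells | Benchmarks: Low control EC20 acetylcholine (0%), high control EC100 acetylcholine (100%) | Probe or stimulus: Acetylcholine, EC20 level | Times: Fluo-8 loading 80 min at 37 °C plus 30 min room temperature | Signal: Intracellular calcium via Fluo-8 fluorescence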
M5 antag = antagonists of human muscarinic M5 receptor (CHRM5) | actives 0.59% (n = 360,000) | inhibition, % at 3 µM | AID 624040 | CHO-hM5 cells, Fluo-8 calcium fluorescence, ACh EC80;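 active = inhibition above a per-plate cutoff, the mean of that plate's test compounds plus 3 SD, cut at about 27% in these data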;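 note: 0% = acetylcholine EC80 with DMSO and 100% = DMSO without agonist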
The depositor's hits bear a star. In the library only some 1.8% were active in any assay of this set; here they are far more common.

SMILES	CHRM4 PAM	M5 ag	M4 antag	CHRM4 agonist	CHRM5 PAM	M5 antag
CS(=O)(=O)c1cc([N+](=O)[O-])c(Sc2nc3ccccc3[nH]2)c([N+](=O)[O-])c1	-1.3	0.0	38.1*	3.1	6.8	12.8
NS(=O)(=O)c1ccc(S(=O)(=O)NCCc2ccccc2)cc1	-6.7	-1.5	11.9	0.9	-0.5	-2.6
CSc1nc(SCCN(C)C)c2c3c(sc2n1)COC(C)(C)C3	7.1	-0.8	-13.7	51.8*	16.7	-7.2
Nc1c(C(=O)c2ccccc2)sc2nsc(SCCN3CCCC3)c12	-16.9	31.6*	16.6	14.9	-11.0	23.6
Cc1nn(-c2ccccc2)c(C)c1NC(=O)COC(=O)c1cc(Br)ccc1O	-3.0	4.5	30.7*	20.3	-23.7	21.6
N#C/C(=C/c1ccc(-c2ccc(S(N)(=O)=O)cc2)o1)c1nc2ccccc2s1	-8.4	32.4*	26.5*	19.4	-17.9	47.6*
CCn1c(NC(=O)C(C)C)c(-c2cccs2)c(=O)c2ccccc21	-2.3	5.9	-6.4	0.5	5.4	-2.6
N#CNC(=Nc1cccc(C(F)(F)F)c1)SCc1ccc(C(=O)O)cc1	-8.9	-3.1	38.4*	0.0	1.1	-0.9
Cc1nc2c(C(F)(F)F)cccc2c2c1CCS2	3.8	3.9	-4.9	0.1	19.0*	-4.5
CCN(CC)c1ccc2cc(C(C)=O)c(=O)oc2c1	-4.2	0.3	4.7	4.3	-1.3	4.5
CN(CCc1ccccc1)C(=O)c1cc(COc2ccc(F)cc2Cl)on1	4.2	-7.0	-16.5	3.0	6.2	-4.4
Cc1onc(-c2ccccc2)c1CNC(=O)Nc1ccc(C(F)(F)F)cc1	-12.7	2.9	10.0	12.6	-23.8	37.5*
O=C(Nc1nnc(-c2ccco2)o1)c1ccc(S(=O)(=O)N2CCCC2)cc1	2.3	0.0	5.1	0.8	6.8	-14.7
CNc1nc(Nc2ccc(C)cc2C)c2sccc2n1	-0.1	4.8	-3.3	9.1	-6.7	6.5
O=C(COc1ccc(Cl)cc1Cl)c1ccc[nH]1	-0.4	-5.3	-6.6	1.2	0.3	0.7
Cc1onc(-c2ccccc2)c1C(=O)NC(C)c1ccc2c(c1)OCO2 (configuration not stated)	0.2	-6.3	1.7	1.3	-3.6	17.6
C[C@H]1CN([C@@H](C)CO)S(=O)(=O)c2ccc(Br)cc2O[C@@H]1CN(C)C(=O)CCN1CCCCC1	0.6	1.3	-6.7	0.6	0.8	-0.5
CCCCN(CCCC)/C(N)=N/c1nc(C)cc(C)n1	-0.9	-6.3	1.4	0.6	-1.4	5.2
C=CCCC(=O)N1CCC(CCC(=O)NC2CC2)CC1	8.2	0.1	-0.6	0.0	4.7	-4.7
CS(=O)(=O)c1ccc(Cl)c(NC(=O)COC(=O)c2ccc(F)cc2Cl)c1	5.3	5.2	1.9	0.3	18.1*	-3.6
CCOc1ncccc1C(=O)Nc1ccc2c(C)cc(=O)oc2c1	5.8	-7.4	6.7	1.2	21.9*	-4.4
CCOc1ccc(CCNC(=O)c2ccc(=O)[nH]c2)cc1OCC	8.3	-2.9	-23.8	1.3	-5.0	3.3
CCOC(=O)CS(=O)(=O)c1nc(-c2ccccc2)cc(C(F)(F)F)n1	-8.0	-11.0	37.8*	2.5	8.7	14.8
O=C1C(=O)N(CCN2CCOCC2)C(c2ccncc2)/C1=C(/O)c1ccc2c(c1)OCO2 (configuration not stated)	4.2	0.9	6.4	0.6	0.1	-3.6
COc1cc2c(c(OC)c1OC)-c1c(cc3c(c1OC)OCO3)C1OC2[C@@H](C)[C@H]1C (some centres not stated)	4.5	-0.2	-2.2	8.7	-3.8	5.3
SMILES	CHRM4 PAM	M5 ag	M4 antag	CHRM4 agonist	CHRM5 PAM	M5 antag
O=C(Nc1cccc(S(=O)(=O)N2CCCCC2)c1)c1ccccc1NS(=O)(=O)c1ccc(F)cc1	3.1	5.5	-1.2	10.9	-11.5	41.1*
O=C(NN=Cc1c(O)ccc2ccccc12)c1ccc2c(c1)OCO2	23.0*	4.5	-7.9	2.5	10.2	-3.5
COCCN(C(=O)c1snc(C(N)=O)c1N)C(C(=O)NC1CCCCC1)c1ccc(N(C)C)cc1 (configuration not stated)	3.0	3.0	-18.1	3.3	8.3	-7.9
O=NN(CCc1ccncc1)c1ccc(OCc2ccccc2)cc1	-10.8	-4.8	12.2	12.5	-25.3	33.7*
CN(C)CCC(=O)N1c2ccccc2Sc2ccc(Cl)cc21	-24.4	-10.1	95.8*	0.3	-19.8	99.5*
O=C(CCCN1CCN(c2ccccc2)CC1)c1ccc(F)cc1	-0.1	-2.5	-18.9	1.6	-0.1	-3.0
COc1ccc(CCNC(=O)CS(=O)(=O)c2cn(CC(=O)N(C(C)C)C(C)C)c3ccccc23)cc1OC	-2.5	-3.0	2.2	0.6	0.8	4.0
CCn1c(NC(=O)c2ccccc2F)c(-c2cccs2)c(=O)c2ccccc21	-34.3	7.0	28.6*	0.4	-8.6	1.1
O=C(O)CSc1nc2ccccc2c(=O)[nH]1	3.9	1.0	-10.4	0.4	24.1*	1.5
Cc1cn(C(C)C)c(=O)n(-c2ccccc2)c1=O	1.9	2.2	5.5	0.0	3.1	1.0
O=C(c1cccs1)N1CCc2ccccc2C1	2.7	-8.1	-11.6	0.7	1.4	-8.7
O=C1NC(=O)C2(N1)c1ccccc1-c1ccccc12	-0.8	-0.1	-1.4	-0.1	3.7	9.3
CCOc1ccc(OCCSc2nc3ccccc3[nH]2)cc1	-3.6	1.5	4.2	10.7	-14.2	8.9
CCOC(=O)/C=C/C(=O)Nc1ccc(Oc2ccccc2)cc1	-15.7	-2.8	20.0	13.0	-26.0	35.8*
Cc1ccc(Sc2c([N+](=O)[O-])ncn2C)cc1	0.5	-3.3	6.7	0.1	-0.3	1.4
C#CCOc1ccc(C2C3=C(COC3=O)Nc3cc4c(cc32)OCO4)cc1OC (configuration not stated)	22.0*	-5.2	-10.8	2.4	6.6	5.2
COc1ccccc1CN1C[C@@H]2C[C@@H](c3ccccc3OC)N3CCC[C@@]23C1=O	-23.7	-6.0	30.3*	0.1	3.9	-2.1
Nc1ncnc2c1ncn2C1CCCO1 (configuration not stated)	-8.8	27.6*	9.2	0.2	-19.1	10.1
CCOC(=O)C1CCCN(Cc2nc3ccc([N+](=O)[O-])cc3c(=O)n2-c2ccc(OC)cc2OC)C1 (configuration not stated)	-24.0	29.2*	9.7	6.2	-13.0	2.2

Screens (PubChem BioAssay)
